SMILES strings stand for the structures. Where only a bound is given, the exact number is not on record here.

The target in data set [1] is Glycogen synthase kinase-3 beta (Homo sapiens, UniProt P49841). The data set is described as follows: Competitive inhibition of human recombinant full length GSK3beta using YRRAAVPPSPSLSRHSSPHQ(pS)EDEEE as substrate preincubated with enzyme for 10 mins followed by substrate and 25 uM ATP addition measured after 60 mins by ADP-Glo luminescence assay. The method in brief: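 Compounds in serial dilutions were preincubated with kinase for 10 min at rt. Substrate/ATP was then added and the reaction ran 60 min at rt. ADP-Glo reagent 60 min, detection reagent 30 min, then luminescence read (500 ms integration).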
A general note: ADP-Glo first removes unused ATP, then detects ADP through luciferase.

Data set [2] has as its target T1, Mitogen-activated protein kinase 14 (Homo sapiens, UniProt Q16539). The data set is described as follows: Inhibition of p38alpha MAPK (unknown origin) using ATF-2 as substrate after 1 hr by ELISA. Background: An ELISA detects its analyte on a solid surface through an enzyme-linked reagent.
Data set [3] is described as follows: Metabolic stability in human liver microsomes assessed as parent compound remaining after 240 mins by LC-MS analysis relative to control. The conditions noted are these: read-out: Stability. It is filed as ADME, Microsome.
The species named for the next data set is Homo sapiens. The data set is described as follows: Selectivity ratio, Ratio of IC50 for human recombinant full length GSK3beta to IC50 for p38alpha MAPK (unknown origin). In short, it runs like this: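 GSK3β was measured by ADP-Glo using 0.58 ng/µL recombinant human enzyme, 25 µM ATP and 0.2 µg/µL substrate peptide G50-58. Kinase was preincubated with serial compound dilutions for 10 min at rt, then reacted for 60 min at rt, with luminescence read-out. p38α inhibition was measured by ELISA.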

The target of data set [4] is Glycogen synthase kinase-3 alpha (Homo sapiens, UniProt P49840). The data set is described as follows: Inhibition of human recombinant full length GSK3alpha using YRRAAVPPSPSLSRHSSPHQ(pS)EDEEE as substrate preincubated with enzyme for 10 mins followed by substrate and 25 uM ATP addition measured after 60 mins by ADP-Glo luminescence assay. The method in brief: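 Recombinant human GSK3α at 0.50 ng/µL, 25 µM ATP, 0.2 µg/µL substrate G50-58, serial compound dilutions. Kinase was preincubated with compound 10 min at rt, then run 60 min at rt after substrate/ATP addition. ADP-Glo reagent 60 min, detection reagent 30 min, luminescence read. Uninhibited-kinase and ATP/substrate-only controls were included.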

A short description of data set [5]: Drug uptake in RjOrl:Swiss CD-1 mouse brain at 10 mg/kg, iv administered as single dose measured after 2 hrs by LC-MS analysis. In kind it is ADME, organism-based. As to conditions: read-out: Drug uptake. The method in brief:
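Adult male RjOrl:Swiss CD-1 mice got one intravenous dose of 10 mg/kg. Plasma was sampled at 10, 30 and 120 min. After the last sample the mice were sacrificed and brains dissected. Blood and brain samples were prepared and analysed by LC-MS for parent and sulfoxide metabolite; brain levels reported as ng/g.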

A short description of data set [6]: Metabolic stability in human liver microsomes assessed as parent compound remaining after 30 mins by LC-MS analysis relative to control. In kind it is ADME, Microsome. As to conditions: read-out: Stability. On the technique in general: Microsomes from liver hold many membrane-bound enzymes, among them those of drug oxidation.
Data set [7] is described as follows: Metabolic stability in human liver microsomes assessed as parent compound remaining after 120 mins by LC-MS analysis relative to control. In kind it is ADME, Microsome. As to conditions: read-out: Stability.
The nature of data set [8]: Metabolic stability in human liver microsomes assessed as parent compound remaining after 10 mins by LC-MS analysis relative to control. In kind it is ADME, Microsome. The conditions noted are these: read-out: Stability.
Data set [9] is described as follows: Metabolic stability in human liver microsomes assessed as parent compound remaining after 20 mins by LC-MS analysis relative to control. In kind it is ADME, Microsome. The conditions noted are these: read-out: Stability.
Data set [10] is described as follows: Metabolic stability in human liver microsomes assessed as parent compound remaining after 180 mins by LC-MS analysis relative to control. The conditions noted are these: read-out: Stability. In kind it is ADME, Microsome.
Data set [11] in a line: Metabolic stability in human liver microsomes assessed as parent compound remaining after 60 mins by LC-MS analysis relative to control. It is filed as ADME, Microsome. As to conditions: read-out: Stability.
Data set [12] deals with T1, Mitogen-activated protein kinase 14. The data set is described as follows: Inhibition of human recombinant p38alpha MAPK upto 10000 nM using Ulight-CFFKNIVTPRTPPPSQGK-amide as substrate measured after 30 mins by LANCE assay relative to control.
Another data set deals with Blood. The data set is described as follows: Inhibition of LPS-induced TNFalpha production in human whole blood preincubated with compound for 15 mins followed by LPS addition measured after 2.5 hrs by ELISA. It is filed as functional, tissue-based.

T1 sequence (Q16539 whole entry): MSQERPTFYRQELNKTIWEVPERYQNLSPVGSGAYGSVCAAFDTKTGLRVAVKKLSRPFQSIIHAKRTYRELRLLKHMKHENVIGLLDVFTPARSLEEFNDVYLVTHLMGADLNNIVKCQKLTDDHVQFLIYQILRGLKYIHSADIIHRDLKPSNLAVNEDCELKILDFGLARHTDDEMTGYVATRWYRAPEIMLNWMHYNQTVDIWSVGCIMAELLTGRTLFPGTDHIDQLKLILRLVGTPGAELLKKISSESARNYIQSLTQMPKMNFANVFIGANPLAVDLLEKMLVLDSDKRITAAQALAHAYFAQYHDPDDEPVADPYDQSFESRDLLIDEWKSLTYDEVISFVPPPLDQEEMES
Glycogen synthase kinase-3 beta, sequence (P49841 whole entry): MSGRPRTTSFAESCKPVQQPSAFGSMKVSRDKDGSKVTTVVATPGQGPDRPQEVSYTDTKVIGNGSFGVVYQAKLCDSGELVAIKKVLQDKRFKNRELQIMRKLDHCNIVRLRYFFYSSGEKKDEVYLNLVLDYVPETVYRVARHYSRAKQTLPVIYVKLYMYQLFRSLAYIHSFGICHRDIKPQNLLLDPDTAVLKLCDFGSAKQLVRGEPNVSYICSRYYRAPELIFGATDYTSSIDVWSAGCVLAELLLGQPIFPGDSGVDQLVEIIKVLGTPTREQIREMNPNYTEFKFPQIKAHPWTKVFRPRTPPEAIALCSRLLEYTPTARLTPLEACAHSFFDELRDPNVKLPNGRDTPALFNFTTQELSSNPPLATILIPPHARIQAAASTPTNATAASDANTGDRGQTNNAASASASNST
Glycogen synthase kinase-3 alpha, sequence (P49840 whole entry): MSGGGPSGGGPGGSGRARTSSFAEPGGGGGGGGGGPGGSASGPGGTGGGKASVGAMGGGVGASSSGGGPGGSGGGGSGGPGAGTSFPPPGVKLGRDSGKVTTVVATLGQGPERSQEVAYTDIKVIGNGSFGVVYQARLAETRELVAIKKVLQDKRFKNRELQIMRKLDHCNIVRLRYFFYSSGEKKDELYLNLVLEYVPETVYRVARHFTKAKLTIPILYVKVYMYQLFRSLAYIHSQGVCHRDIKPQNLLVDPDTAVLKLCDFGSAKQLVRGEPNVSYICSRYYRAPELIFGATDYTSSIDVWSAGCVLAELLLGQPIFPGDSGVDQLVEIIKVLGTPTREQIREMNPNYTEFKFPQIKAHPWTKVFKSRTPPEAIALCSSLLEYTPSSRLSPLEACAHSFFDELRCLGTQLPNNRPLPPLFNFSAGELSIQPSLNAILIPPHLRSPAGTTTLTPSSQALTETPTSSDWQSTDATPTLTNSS

Usually IC50 stands for the concentration needed to halve the response being measured. As for `CSc1nc(-c2ccc(F)cc2)c(-c2ccnc(NC(=O)c3ccccn3)c2)[nH]1`, the IC50 is above 10000 nM in data set [1] and 42 nM in [2].
The corresponding values for `CSc1nc(-c2ccc(F)cc2)c(-c2ccnc(NC(=O)C3(C(F)(F)F)CC3)c2)[nH]1` are above 10000 nM and 184 nM.
With `CSc1nc(-c2ccc(F)cc2)c(-c2ccnc(NC(=O)Cc3ccc(C(F)(F)F)cc3)c2)[nH]1`, the IC50 in data set [1] is 3240 nM; in data set [2], 29 nM.
The matching figures for `COc1cc(CC(=O)Nc2cc(-c3[nH]c(SC)nc3-c3ccc(F)cc3)ccn2)cc(OC)c1OC`: 510 nM and 13 nM.
In the case of `O=C(Cc1ccc(F)cc1)Nc1cc(-c2[nH]c(SCc3ccccc3)nc2-c2ccc(F)cc2)ccn1`, the IC50 in [1] is 1500 nM; in [2], 3 nM. Further, in data set [3], the remaining at 4 h was determined as 66%. For the same compound, the Ratio IC50 in the data set filed under Homo sapiens is above 500.
Turning to `COc1cc(CCC(=O)Nc2cc(-c3[nH]c(SCc4ccccc4)nc3-c3ccc(F)cc3)ccn2)cc(OC)c1OC`, the IC50 in [1] is 1150 nM; in [2] it was 61 nM.
As for `C[S+]([O-])c1nc(-c2ccc(F)cc2)c(-c2ccnc(NC(=O)C3CC3)c2)[nH]1` (centres undefined), the figures for the IC50 in [1], in [2] and in data set [4] were 236 nM, 44 nM and 1340 nM, respectively. In addition, the concentration at 2 h in data set [5] came to 65.8 ng/g.
With `CSc1nc(-c2ccc(F)cc2)c(-c2ccnc(NC(=O)C3CC(=O)C3)c2)[nH]1`, the results for the IC50 in data set [1] and in [2] were 183 nM and 20 nM, respectively.
The matching figures for `CC(=O)Nc1cc(-c2[nH]c(SCc3ccccc3)nc2-c2ccc(F)cc2)ccn1`: 560 nM and 51 nM.
As to `CSc1nc(-c2ccc(F)cc2)c(-c2ccnc(NC(=O)[C@H]3C[C@@H](Cl)C3)c2)[nH]1`, the IC50 in data set [1] was 170 nM; in data set [2], 18 nM.
In the case of `COc1cccc(CCC(=O)Nc2cc(-c3[nH]c(SC)nc3-c3ccc(F)cc3)ccn2)c1`, the 50% inhibitory concentration (IC50) in data set [1] came to 471 nM; in data set [2], 36 nM.
The corresponding values for `O=C(Nc1cc(-c2[nH]cnc2-c2ccc(F)cc2)ccn1)C1CC1` are 64 nM and 19 nM.
The matching figures for `O=C(Nc1cc(-c2[nH]c(CCc3ccccc3)nc2-c2ccc(F)cc2)ccn1)C1CC1`: 133 nM and 20 nM.
Regarding `O=C(Nc1cc(-c2[nH]c(Cc3ccccc3)nc2-c2ccc(F)cc2)ccn1)C1CC1`, the remaining at 0.5 h in [6] is 78.1%. The remaining at 2 h in [7] was determined as 69.8%. The IC50 amounted to 59 nM in data set [1], 18 nM in data set [2] and 428 nM in [4]. The remaining at 10 min in data set [8] was determined as 92.4%. Also, in data set [9], the remaining at 20 min is 83.6%. In data set [3], the remaining at 4 h was 66.1%. In data set [10], the remaining at 3 h is 68.7%. In addition, the remaining at 1 h in data set [11] came to 69.4%.
On to `CSc1nc(-c2ccc(F)cc2)c(-c2ccnc(NC(=O)C3CCCO3)c2)[nH]1` (centres undefined), for which the IC50 in data set [1] was 527 nM; in data set [2], 28 nM.
In the case of `COc1cc(CCC(=O)Nc2cc(-c3[nH]c(SC)nc3-c3ccc(F)cc3)ccn2)cc(OC)c1OC`, the IC50 came out at 363 nM in data set [1], 88 nM in [2] and 2050 nM in data set [4].
Regarding `CSc1nc(-c2ccc(F)cc2)c(-c2ccnc(NC(=O)CC3CC3)c2)[nH]1`, the IC50 in data set [1] was 215 nM; in data set [2], 15 nM.
The matching figures for `CSc1nc(-c2ccc(F)cc2)c(-c2ccnc(NC(=O)C3CCC3)c2)[nH]1`: 132 nM and 27 nM.
The corresponding values for `COc1ccc(CCC(=O)Nc2cc(-c3[nH]c(SC)nc3-c3ccc(F)cc3)ccn2)cc1` are 542 nM and 55 nM.
The matching figures for `CSc1nc(-c2ccc(F)cc2)c(-c2ccnc(NC(=O)CCc3ccc(C(F)(F)F)cc3)c2)[nH]1`: 956 nM and 27 nM.
For the compound `CSc1nc(-c2ccc(F)cc2)c(-c2ccnc(NC(=O)C3CCC(=O)C3)c2)[nH]1` (centres undefined), the IC50 in data set [1] was 73 nM; in data set [2], 21 nM.
As to `CSc1nc(-c2ccc(F)cc2)c(-c2ccnc(NC(=O)c3ccoc3)c2)[nH]1`, the figures for the IC50 in data set [1] and in [2] were 3650 nM and 22 nM, respectively.
`C[S+]([O-])c1nc(-c2ccc(F)cc2)c(-c2ccnc(NC(=O)C3CCC3)c2)[nH]1` (centres undefined): the IC50 stood at 428 nM in [1] and 29 nM in data set [2].
The corresponding values for `CSc1nc(-c2ccc(F)cc2)c(-c2ccnc(NC(=O)C3CC3)c2)n1C` are 638 nM and 222 nM.
As to `CSc1nc(-c2ccc(F)cc2)c(-c2ccnc(NCC3CC3)c2)[nH]1`, the 50% inhibitory concentration (IC50) in [1] is above 10000 nM; in data set [2] it was 14 nM.
`Cc1nc(-c2ccc(F)cc2)c(-c2ccnc(NC(=O)C3CC3)c2)[nH]1`: the values for the IC50 in data set [1] and in [2] were 53 nM and 19 nM, respectively.
For the compound `CSc1nc(-c2ccc(F)cc2)c(-c2ccnc(NC(=O)[C@H]3C[C@H](Cl)C3)c2)[nH]1`, the results for the IC50 in [1] and in data set [2] were 395 nM and 38 nM, respectively.
The corresponding values for `CSc1nc(-c2ccc(F)cc2)c(-c2ccnc(NC(C)=O)c2)[nH]1` are 152 nM and 45 nM.
For orientation: inhibition means the share of the control response that was lost under treatment. Regarding `Cc1ncc(-c2ccnc(NC(=O)C3CC3)c2)[nH]1`, the IC50 in data set [1] amounted to 1680 nM. Besides, the inhibition in data set [12] was 1%.
As for `CSc1nc(-c2ccc(F)cc2)c(-c2ccnc(NC(=O)C3CCCC3)c2)[nH]1`, the IC50 in data set [1] is 136 nM; in [2], 40 nM.
The matching figures for `O=C(Nc1cc(-c2[nH]c(-c3ccco3)nc2-c2ccc(F)cc2)ccn1)C1CC1`: 156 nM and 18 nM.
The corresponding values for `CSc1nc(-c2ccc(F)cc2)c(-c2ccnc(NC(=O)CN3CCCC3=O)c2)[nH]1` are 126 nM and 23 nM.
The corresponding values for `O=C(Nc1cc(-c2[nH]c(-c3ccccc3)nc2-c2ccc(F)cc2)ccn1)C1CC1` are 570 nM and 27 nM.
Consider `O=C(Nc1cc(-c2[nH]c(SCc3ccccc3)nc2-c2ccc(F)cc2)ccn1)C1CCCC1`, for which the IC50 was 663 nM in data set [1] and 20 nM in data set [2].
For `CSc1nc(-c2ccc(F)cc2)c(-c2ccnc(NC(=O)[C@@H]3C[C@H]3c3ccccc3)c2)[nH]1` (relative stereo), the IC50 in data set [1] was found to be 808 nM; in data set [2] it was 15 nM.
On to `O=C(Nc1cc(-c2[nH]c(SCc3ccccc3)nc2-c2ccc(F)cc2)ccn1)C1CC1`, for which the IC50 worked out at 229 nM in [1], 41 nM in [2] and 853 nM in data set [4].
Regarding `C[S+]([O-])c1ccc(-c2nc(-c3ccc(F)cc3)c(-c3ccncc3)[nH]2)cc1` (centres undefined) [SB-203580], the IC50 in the data set with Blood amounted to 3200 nM.
With `CSc1nc(-c2ccnc(NC(=O)C3CC3)c2)c(-c2ccc(F)cc2)n1C`, the results for the IC50 in data set [1] and in [2] were 1780 nM and 1600 nM, respectively.

For the origin of these results see ChEMBL document CHEMBL4393708, “Pyridinylimidazoles as dual glycogen synthase kinase 3β/p38α mitogen-activated protein kinase inhibitors” (Eur J Med Chem, 2019).
